Measured values from PMC4777260 (Pharmacology Research & Perspectives, 2016).

Legend:
fXa [1] = settings: equal fXa occupancy human/rat
Human fIXa = Human fIXa (Homo sapiens, UniProt P00740); assay: fIXa inhibition constant; assay type: biochemical
aPTT = assay: Ex vivo activated partial thromboplastin time; assay type: in vivo, rat; settings: plasma collected post-AVS, small molecule study
Method in brief: (§1)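 Rats received a steady-state IV bolus-plus-infusion. A terminal blood sample was taken after the shunt and bleeding procedures into sodium citrate (11 mmol/L final). It was centrifuged at 2500g, 4°C, 15 min. One platelet-poor plasma aliquot was used for clotting times and the other for plasma drug concentration.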

[2] = tested on: rat arteriovenous shunt (AVS/thrombosis); assay: Rat arteriovenous shunt; assay type: in vivo
Method in brief: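 Male Sprague Dawley rats (350–400 g) were anaesthetised with thiobutabarbital. Test compound or vehicle (35% w/v hydroxypropyl-β-cyclodextrin, 10 mmol/L phosphate buffer) was given as an IV bolus plus constant infusion: five doses, n ≥ 10/group, blinded. At 15 min, a carotid–jugular shunt with silk thread ran 15 min. CW = thread weight gain. A vehicle-proportional Imax model was fitted to CW versus plasma concentration.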

fXa [3] = assay: Calculated fXa enzyme occupancy; settings: rat AVS
fXa [4] = assay: Calculated fXa enzyme occupancy; parameters: species or system human; settings: C min 107 ng/mL, 5 mg BID SPAF dose
[5] = tested on: rat cuticle bleeding time (CBT); assay: Rat cuticle bleeding time; assay type: in vivo
Method in brief: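 Same anaesthetised, IV bolus-plus-infusion rats as the shunt study. Five minutes after shunt placement, two hind-paw toe cuticles were cut at the quick. The paw was immersed in 37° lactated Ringer's, and time to bleeding cessation was recorded (10 min maximum). A linear model of CBT versus plasma concentration treated 600 s values as right-censored. Median and 5th/95th percentiles were simulated from parameter standard errors.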

[6] = tested on: fIIa formation (thrombin generation); assay: Ex vivo thrombin generation assay; assay type: in vivo, rat; settings: TF 1, 5, 20 pmol/L trigger
rat fIXa = rat fIXa (Rattus norvegicus, UniProt P16296); assay: fIXa inhibition constant; assay type: biochemical
Chain of rat fIXa (P16296 228-462 limits assumed): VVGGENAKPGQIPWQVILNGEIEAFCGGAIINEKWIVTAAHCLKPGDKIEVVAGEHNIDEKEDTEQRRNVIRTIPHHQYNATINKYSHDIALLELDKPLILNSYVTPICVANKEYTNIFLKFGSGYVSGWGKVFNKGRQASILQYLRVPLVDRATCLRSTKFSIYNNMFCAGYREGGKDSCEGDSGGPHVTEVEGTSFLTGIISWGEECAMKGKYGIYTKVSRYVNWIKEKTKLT
Chain of rat fIXa (P16296 40-185 partner limits assumed): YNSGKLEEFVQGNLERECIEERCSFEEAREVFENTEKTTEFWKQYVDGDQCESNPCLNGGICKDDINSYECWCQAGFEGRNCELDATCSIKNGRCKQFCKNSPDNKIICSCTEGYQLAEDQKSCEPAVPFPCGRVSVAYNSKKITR

Rat pharmacokinetics = settings: in vivo
[7] = Fraction unbound in plasma by equilibrium dialysis, rat; assay type: in vitro ADME
Method in brief: (§2)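 Plasma fraction unbound was determined by equilibrium dialysis in triplicate. Its standard error fed simulations of clinically relevant concentration ranges.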

[8] = Fraction unbound in plasma by equilibrium dialysis, human; assay type: in vitro ADME
Method in brief: as §2

PT = assay: Ex vivo prothrombin time; assay type: in vivo, rat; settings: plasma collected post-AVS, small molecule study
Method in brief: as §1

Chain of Human fIXa (P00740 227-461 limits assumed): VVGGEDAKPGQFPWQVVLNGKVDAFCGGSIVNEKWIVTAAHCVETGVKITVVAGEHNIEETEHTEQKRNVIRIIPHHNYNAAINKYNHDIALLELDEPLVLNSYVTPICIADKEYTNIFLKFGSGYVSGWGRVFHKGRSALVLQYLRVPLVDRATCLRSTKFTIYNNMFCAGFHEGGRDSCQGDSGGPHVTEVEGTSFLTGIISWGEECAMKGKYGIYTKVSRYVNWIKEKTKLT
Chain of Human fIXa (P00740 47-191 partner limits assumed): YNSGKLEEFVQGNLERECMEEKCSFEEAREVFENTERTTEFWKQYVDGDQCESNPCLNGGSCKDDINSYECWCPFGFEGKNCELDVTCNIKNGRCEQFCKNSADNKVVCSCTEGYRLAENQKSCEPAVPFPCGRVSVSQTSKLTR

COc1ccc(-n2nc(C(N)=O)c3c2C(=O)N(c2ccc(N4CCCCC4=O)cc2)CC3)cc1 [Apixaban]
predicted rat equivalent of C avg (fXa [1]): 24 µM
Ki (Human fIXa): > 30 µM
effect on aPTT (in words) (aPTT): concentration‐dependent increase
target CW corresponding to the apixaban clinical C min ([2]; PK/PD model simulation at rat equivalent of clinical C min): 16 (12–24) mg
CW reduction vs vehicle (in words) ([2]; two highest doses A4 (3/3.75 mg/kg), A5 (8/10.2 mg/kg)): significant CW reduction
I max (maximal inhibition of CW) ([2]; vehicle-proportional Imax PK/PD model of CW vs rat plasma concentration): 0.946
fXa EO required to ensure CW <50 mg in all animals (fXa [3]): > 99%
calculated EO achieved at median C min (fXa [4]): 99.2%
animals that reached the limit of the CBT assay (600 sec) ([5]; higher doses): 17
Slope (slope of the drug effect on bleeding time) ([5]; linear PK/PD model of CBT vs rat plasma concentration): 29.6
effect on CBT vs vehicle (in words) ([5]; two effective doses A4, A5): significant prolongation of the CBT
activity in TGA (in words) [6]: activity was constant across the TF concentration tested
Ki (rat fIXa): > 30 µM
clearance (Rat pharmacokinetics): 12 mL/min/kg
half-life (Rat pharmacokinetics): 51.6 min
fraction unbound [7]: 0.019
fraction unbound [8]: 0.093 ± 0.013
effect on PT (in words) (PT): concentration‐dependent increase
